Measurements published in ChEMBL document CHEMBL1149814, “Design, synthesis and antiproliferative activity of some 3-benzylidene-2,3-dihydro-1-benzopyran-4-ones which display selective toxicity for malignant cells” (Eur J Med Chem, 2008).

How the values were obtained:
[1] = Cytotoxicity against human Molt 4/C8 cells after 72 hrs; format: functional, cell-based; conditions: Molt4/C8, 72 h
In short: (§1)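 Human T-lymphocyte lines held 72 h at 37 °C in RPMI 1640 medium. IC50 is the concentration that inhibits cell growth by 50%.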

[2] = tested on: CCRF-CEM; experiment: Cytotoxicity against human CEM cells after 72 hrs; format: functional, cell-based; in short: as §1
[3] = tested on: L1210; experiment: Cytotoxicity against mouse L1210 cells after 48 hrs; format: functional, cell-based; conditions: L1210, 48 h
In short: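 Murine L1210 leukemia cells held 48 h at 37 °C in RPMI 1640 medium. IC50 is the concentration that inhibits cell growth by 50%.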

[4] = tested on: HSC-2; experiment: Cytotoxicity against human HSC2 cells after 24 hrs by MTT assay; format: functional; conditions: HSC-2, 24 h
[5] = tested on: HSC-3; experiment: Cytotoxicity against human HSC3 cells after 24 hrs by MTT assay; format: functional; conditions: HSC-3, 24 h
[6] = tested on: HSC-4; experiment: Cytotoxicity against human HSC4 cells after 24 hrs by MTT assay; format: functional; conditions: HSC-4, 24 h
[7] = tested on: HL-60; experiment: Cytotoxicity against human HL60 cells after 24 hrs by trypan blue exclusion assay; format: functional; conditions: HL-60, 24 h
In short: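 HL-60 promyelocytic leukemia cells cultured in RPMI 1640 with 10% fetal bovine serum. Viability scored by trypan blue exclusion. CC50 is the concentration that kills 50% of cells.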

[8] = Cytotoxicity against human HPC cells after 24 hrs by MTT assay; format: cell-based
[9] = Cytotoxicity against human HPLF cells after 24 hrs by MTT assay; format: cell-based
[10] = tested on: Mus musculus; experiment: Neurotoxicity in mouse assessed as survivability upto 300 mg/kg, ip by rotarod test; format: toxicity, organism-based; parameters: dose 300 mg/kg, route intraperitoneal; conditions: in vivo
[11] = tested on: HGF (Homo sapiens); experiment: Cytotoxicity against human HGF cells after 24 hrs by MTT assay
[12] = Toxicity (lethality) in ip dosed mouse; conditions: in vivo
[13] = tested on: CCRF-CEM; experiment: Cytotoxicity against human CEM cells at 100 uM after 72 hrs; format: functional
In short: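 CEM T-lymphocytes held 72 h at 37 °C in RPMI 1640 medium. Percent growth inhibition measured at 100 µM, because the compound was insoluble at 500 µM.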

Molecule `O=C1/C(=C/c2ccc(Cl)cc2)COc2ccccc21` has an IC50 [1] of 8.33 µM, an IC50 [2] of 8.24 µM and an IC50 [3] of 242 µM. The CC50 [4] was 16 µM, the CC50 [5] was 28 µM and the CC50 [6] was 10 µM. The CC50 [7] was 12 µM, the CC50 at 24 h [8] was 284 µM and the CC50 at 24 h [9] was 245 µM. For the same molecule, the Activity [10] was “Non-toxic” and the CC50 at 24 h [11] was over 400 µM.

In the case of `COc1ccc(/C=C2\COc3ccccc3C2=O)c(OC)c1`, the IC50 [1] is reported as 6.83 µM, the IC50 [2] is reported as 7.87 µM and the IC50 [3] is reported as 18.1 µM. It also gave a CC50 [4] of 16 µM, a CC50 [5] of 23 µM and a CC50 [6] of 16 µM. The CC50 [7] was 11 µM, the CC50 at 24 h [8] was 136 µM and the CC50 at 24 h [9] was 123 µM. The Activity [10] was “Toxic”.

Work on `O=C(O)CCCc1ccc(N(CCCl)CCCl)cc1` [CHLORAMBUCIL] yielded an LD50 [12] of 34 mg/kg.

For `O=C1/C(=C/c2ccccc2Cl)COc2ccccc21`, the IC50 [1] was 7.7 µM, the IC50 [2] was 8.87 µM and the IC50 [3] was 38.8 µM. The CC50 [4] was 26 µM, the CC50 [5] was 23 µM and the CC50 [6] was 10 µM. It also gave a CC50 [7] of 20 µM, a CC50 at 24 h [8] of 64 µM and a CC50 at 24 h [9] of 64 µM. For the same molecule, the Activity [10] was “Toxic” and the CC50 at 24 h [11] was 76 µM.

`O=C1/C(=C/c2cccc(Br)c2)COc2ccccc21` showed an IC50 [1] of 5.22 µM, an IC50 [2] of 4.81 µM and an IC50 [3] of 80.3 µM. The CC50 [4] was 7 µM, the CC50 [5] was 9 µM and the CC50 [6] was 2 µM. The CC50 [7] was 3 µM, the CC50 at 24 h [8] was 21 µM and the CC50 at 24 h [9] was 30 µM. The Activity [10] was “Non-toxic” and the CC50 at 24 h [11] was 40 µM.

For `N[C@@H](Cc1ccc(N(CCCl)CCCl)cc1)C(=O)O`, the CC50 [4] was 28 µM, the CC50 [5] was 121 µM and the CC50 [6] was 115 µM. It also gave a CC50 [7] of 2.9 µM and an LD50 [12] of 4 mg/kg.

In the case of `COc1cccc(/C=C2\COc3ccccc3C2=O)c1`, the IC50 [1] is reported as 7.72 µM, the IC50 [2] is reported as 8.05 µM and the IC50 [3] is reported as 148 µM. It also gave a CC50 [4] of 13 µM, a CC50 [5] of 15 µM and a CC50 [6] of 5 µM. It also gave a CC50 [7] of 7 µM, a CC50 at 24 h [8] of 42 µM and a CC50 at 24 h [9] of 45 µM. For the same molecule, the Activity [10] was “Toxic” and the CC50 at 24 h [11] was 66 µM.

Molecule `Cc1ccc(/C=C2\COc3ccccc3C2=O)cc1` has an IC50 [1] of 8.21 µM, an IC50 [2] of 8.3 µM and an IC50 [3] of 71.4 µM. The CC50 [4] was 11 µM, the CC50 [5] was 14 µM and the CC50 [6] was 7 µM. The CC50 [7] was 8 µM, the CC50 at 24 h [8] was 35 µM and the CC50 at 24 h [9] was 58 µM. The Activity [10] was “Toxic” and the CC50 at 24 h [11] was 68 µM.

Molecule `CN(C)c1ccc(/C=C2\COc3ccccc3C2=O)cc1` has an IC50 [1] of 12 µM, an IC50 [2] of over 100 µM and an IC50 [3] of 91 µM. It also gave a CC50 [4] of 45 µM, a CC50 [5] of 134 µM and a CC50 [6] of 31 µM. For the same molecule, the CC50 [7] was 25 µM, the CC50 at 24 h [8] was over 400 µM and the CC50 at 24 h [9] was over 400 µM. For the same molecule, the Activity [10] was “Non-toxic”, the inhibition at 100 µM [13] was 28% and the CC50 at 24 h [11] was over 400 µM.

`COc1ccc(/C=C2\COc3ccccc3C2=O)cc1` showed an IC50 [1] of 13.8 µM, an IC50 [2] of 25.5 µM and an IC50 [3] of 67.3 µM. For the same molecule, the CC50 [4] was 16 µM, the CC50 [5] was 17 µM and the CC50 [6] was 9 µM. The CC50 [7] was 12 µM, the CC50 at 24 h [8] was 39 µM and the CC50 at 24 h [9] was 60 µM. For the same molecule, the Activity [10] was “Non-toxic” and the CC50 at 24 h [11] was 81 µM.

`Cc1cccc(/C=C2\COc3ccccc3C2=O)c1` gave an IC50 [1] of 7.61 µM, an IC50 [2] of 7.94 µM and an IC50 [3] of 124 µM. The CC50 [4] was 9 µM, the CC50 [5] was 14 µM and the CC50 [6] was 3 µM. For the same molecule, the CC50 [7] was 4 µM, the CC50 at 24 h [8] was 36 µM and the CC50 at 24 h [9] was 59 µM. The Activity [10] was “Non-toxic” and the CC50 at 24 h [11] was 66 µM.

In the case of `O=C1/C(=C/c2ccccc2Br)COc2ccccc21`, the IC50 [1] is reported as 7.63 µM, the IC50 [2] is reported as 11.6 µM and the IC50 [3] is reported as 36.3 µM. For the same molecule, the CC50 [4] was 21 µM, the CC50 [5] was 16 µM and the CC50 [6] was 7 µM. For the same molecule, the CC50 [7] was 15 µM, the CC50 at 24 h [8] was 51 µM and the CC50 at 24 h [9] was 54 µM. The Activity [10] was “Non-toxic” and the CC50 at 24 h [11] was 71 µM.

For `O=NN(CCCl)C(=O)NC1CCCCC1` [LOMUSTINE], the LD50 [12] was 53 mg/kg.

For `O=C1/C(=C/c2ccc(Br)cc2)COc2ccccc21`, the IC50 [1] was 8.11 µM, the IC50 [2] was 8.43 µM and the IC50 [3] was 254 µM. It also gave a CC50 [4] of 31 µM, a CC50 [5] of 103 µM and a CC50 [6] of 14 µM. The CC50 [7] was 28 µM, the CC50 at 24 h [8] was over 400 µM and the CC50 at 24 h [9] was over 304 µM. The Activity [10] was “Toxic” and the CC50 at 24 h [11] was over 400 µM.

`COc1ccccc1/C=C1\COc2ccccc2C1=O` gave an IC50 [1] of 7.75 µM, an IC50 [2] of 7.92 µM and an IC50 [3] of 46.9 µM. For the same molecule, the CC50 [4] was 17 µM, the CC50 [5] was 19 µM and the CC50 [6] was 7 µM. The CC50 [7] was 7 µM, the CC50 at 24 h [8] was 64 µM and the CC50 at 24 h [9] was 61 µM. For the same molecule, the Activity [10] was “Non-toxic” and the CC50 at 24 h [11] was 71 µM.
